We go through 19 compounds from ChEMBL document CHEMBL4364242, “Novel cationic bis(acylhydrazones) as modulators of Epstein-Barr virus immune evasion acting through disruption of interaction between nucleolin and G-quadruplexes of EBNA1 mRNA” (Eur J Med Chem, 2019).

The test system of series [1] is human gammaherpesvirus 4. Put plainly: Binding affinity to EBNA1 G4-quadruplex in human H1299 cells assessed as EB virus EBNA1 deleted GAr expression at 10 uM incubated for 40 hrs by western blot analysis. Type of series: cell-based. The gist of the method:
(§1)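 H1299 cells in RPMI-1640 with 10% FBS at 37 °C, 5% CO2, transiently transfected with EBNA1 or EBNA1ΔGAr constructs, then treated with 10 μM compound (DMSO vehicle) for 40 h. Lysates taken 48 h post-transfection and western blotted with anti-EBNA1 (OT1X). Levels normalized to GAPDH; at least three repeats.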

Series [2] is described as follows: Displacement of TO from EB virus g4-EBNA1 mRNA measured after 5 mins by FID assay. Also on record: species or system human gammaherpesvirus 4. The gist of the method:
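g4-EBNA1 RNA annealed 95 °C 5 min in K100 buffer (10 mM KAsO2Me2, 100 mM KCl, 1 mM EDTA, 1% DMSO), then mixed with TO; final 0.25 μM RNA and 0.5 μM TO, ligand 0–2.5 μM. Fluorescence read after 5 min shaking (485/520 nm), in duplicate. Displacement = 100×(1−F/F0); DC50 interpolated from the curve.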

In series [3] the test system is human gammaherpesvirus 4. The experiment in a line: Binding affinity to EBNA1 G4-quadruplex in human H1299 cells assessed as EB virus EBNA1 expression at 10 uM incubated for 40 hrs by western blot analysis. Type of series: cell-based. The gist of the method: as §1
For series [4], the species on record is Homo sapiens. Put plainly: Binding affinity to […] assessed as increase in melting temperature at 1 uM by fluorescence method. The gist of the method: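 F-25TAG-T telomeric DNA (5'-FAM/3'-TAMRA) melted with 1 μM ligand in K-100 buffer (10 mM LiAsO2Me2, 100 mM KCl, pH 7.3). Heating 25–95 °C at 0.5 °C/min. ΔTm derived from first-derivative Tm maxima relative to the no-ligand run.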

The subject of series [5] is NCI-H1299. Put plainly: Effect on 235Gar-OVA expression in human H1299 cells at 10 uM incubated for 40 hrs by western blot analysis. The class given is functional. Also on record: unit not given here. The gist of the method: (§2)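 OVA or 235GAr-OVA constructs transiently transfected into H1299 cells, followed by 40 h exposure to 10 μM compound or DMSO. Whole-cell lysates immunoblotted with rabbit anti-OVA; signal normalized to GAPDH. Experiments repeated at least three times.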

A short description of series [6]: Binding affinity to […] (unknown origin) assessed as increase in melting temperature at 1 uM by fluorescence method. In outline: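 Labeled F-myc22-T DNA (5'-FAM/3'-TAMRA) melted with 1 μM ligand in K-1 buffer (10 mM LiAsO2Me2, 1 mM KCl, 99 mM LiCl, pH 7.3). Ramp 0.5 °C/min from 25 to 95 °C. Tm taken from first-derivative maxima and ΔTm calculated versus ligand-free control.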

The subject of series [7] is human gammaherpesvirus 4. Put plainly: Binding affinity to EB virus F-g4-EBNA1 mRNA assessed as increase in melting temperature at 1 uM by fluorescence method.
The test system of series [8] is NCI-H1299. Put plainly: Effect on OVA expression in human H1299 cells at 10 uM incubated for 40 hrs by western blot analysis. Type of series: functional. Also on record: unit not given here. The gist of the method:
as §2

Series [9] concerns NCI-H1299. The experiment in a line: Cytotoxicity against OVA-over expressing human H1299 cells at 10 uM incubated for 40 hrs. The class given is cell-based. The settings on record: nci-h1299, 40 h.
The subject of series [10] is NCI-H1299. Put plainly: Cytotoxicity against 235Gar-OVA-over expressing human H1299 cells at 10 uM incubated for 40 hrs. The class given is cell-based. The conditions noted are these: nci-h1299, 40 h.
Series [11] in a line: Inhibition of recombinant NCL (unknown origin)/EB virusG4-EBNA1 mRNA interaction at 10 uM by RNA pull-down assay. In outline: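 Biotin-TEG RNA (g4-EBNA1 or non-G4 GM) folded in 10 mM Tris pH 7.5, 100 mM KCl, 0.1 mM EDTA (95 °C 5 min, cooled 2 °C/min), then bound to blocked streptavidin beads. 200 ng recombinant NCL added for 90 min at room temperature with 10 μM compound or DMSO. Beads washed up to 800 mM KCl; eluates western-blotted for NCL.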

Structures are written as SMILES. Calls of active or inactive are those of the source. The rule behind the calls is not given here.

For the compound `O=C(N/N=C/c1ccc2c(ccc[n+]2Cc2ccccc2)c1)c1ccc2ccc(C(=O)N/N=C/c3ccc4c(ccc[n+]4Cc4ccccc4)c3)nc2n1.[Br-].[Br-]`, the result in series [1] and in [3] was inactive. In addition, the IC50 in [2] is 1090 nM. Moreover, the ΔTm in series [4] and in [6] was 15 to 30 °C each time. Further, the Activity in series [5] worked out at 104; in [8], 108. Besides, the outcome in [7] was Active.
On to `CC[n+]1cccc2cc(/C=N/NC(=O)c3ccc4ccc(C(=O)N/N=C/c5ccc6c(ccc[n+]6CC)c5)nc4n3)ccc21.[I-].[I-]`, for which the outcome in [1] and in [3] was inactive. The compound also returned an IC50 in series [2] of 800 nM. Further, the ΔTm in series [4] and in series [6] was 15 to 30 °C each time. Also, the Activity in series [5] came out at 82; in [8], 111. Also, in series [7], the outcome was Active.
Consider `CC[n+]1cccc2cc(/C=N/NC(=O)c3ccc4ccc5ccc(C(=O)N/N=C/c6ccc7c(ccc[n+]7CC)c6)nc5c4n3)ccc21.[I-].[I-]`, for which the outcome in series [1] and in [3] was inactive. In series [2], this compound came in with an IC50 of 590 nM. Moreover, the ΔTm in series [4] fell in the range of 15 to 30 °C; in series [6] it was 15 to 30 °C; in series [7] it was 20 to 30 °C. In addition, the Activity stood at 80 in series [5] and 96 in series [8].
With `C[n+]1ccc(/C=N/NC(=O)c2ccc3ccc4ccc(C(=O)N/N=C/c5cc[n+](C)cc5)nc4c3n2)cc1.[I-].[I-]`, the outcome in series [1] and in series [3] was Active. Besides, the IC50 in series [2] was 320 nM. In addition, the ΔTm lay within 15 to 30 °C in series [4], 15 to 30 °C in series [6] and 10 to 20 °C in [7]. Further, the Activity in series [5] was determined as 78; in [8], 76.
Regarding `O=C(N/N=C/c1cc[n+](Cc2ccccc2)c2ccccc12)c1ccc2ccc3ccc(C(=O)N/N=C/c4cc[n+](Cc5ccccc5)c5ccccc45)nc3c2n1.[Br-].[Br-]`, the outcome in series [1] and in [3] was inactive. The IC50 in [2] came out at 340 nM. Besides, the ΔTm fell in the range of 15 to 30 °C in [4], 15 to 30 °C in series [6] and 20 to 30 °C in series [7]. The values for the Activity in [5] and in series [8] were 96 and 114, respectively.
Take `C[n+]1ccc(C=NNC(=O)c2ccc3ccc4ccc(C(=O)NN=Cc5cc[n+](C)cc5)nc4c3n2)cc1.[I-].[I-]`: the Activity result in [9] and in [10] was “Toxic” each time.
As for `C[n+]1ccc(/C=N/NC(=O)c2ccc3ccc(C(=O)N/N=C/c4cc[n+](C)cc4)nc3n2)cc1.[I-].[I-]`, the result in series [1] and in [3] was inactive. The IC50 in series [2] was found to be 930 nM. Moreover, the Activity in series [5] was 112; in series [8], 99. Moreover, the ΔTm in series [7] was less than 10 °C.
In turn, `C[n+]1cc(NC(=O)c2ccc3ccc4ccc(C(=O)Nc5cc6ccccc6[n+](C)c5)nc4c3n2)cc2ccccc21` showed an IC50 in [2] of 310 nM. Further, the fold change (FC) in [11] worked out at 2. In addition, the ΔTm in series [4] was greater than 35 °C; in series [6], greater than 35 °C; in series [7], 30 °C.
As for `O=C(N/N=C/c1ccc2c(ccc[n+]2Cc2ccccc2)c1)c1ccc2ccc3ccc(C(=O)N/N=C/c4ccc5c(ccc[n+]5Cc5ccccc5)c4)nc3c2n1.[Br-].[Br-]`, the outcome in [1] and in series [3] was inactive. The IC50 in [2] worked out at 650 nM. Besides, the results for the shift in melting temperature (ΔTm) in [4], in [6] and in series [7] were 15 to 30 °C, 15 to 30 °C and 20 to 30 °C, respectively. The Activity in series [5] came out at 111; in [8], 94.
Take `CC[n+]1cccc2cc(/C=N/NC(=O)c3cc(C(=O)N/N=C/c4ccc5c(ccc[n+]5CC)c4)ncn3)ccc21.[I-].[I-]`: the result in series [1] and in [3] was Active. This compound displayed a half-maximal inhibitory concentration (IC50) in [2] greater than 2500 nM. Moreover, the Activity result in series [9] is on record as “Toxic”; in [10], “Toxic”; in series [5] it was 48; in series [8], 47.
Take `O=C(N/N=C/c1cc[n+](Cc2ccccc2)c2ccccc12)c1cc(C(=O)N/N=C/c2cc[n+](Cc3ccccc3)c3ccccc23)ncn1.[Br-].[Br-]`: the result in series [1] and in [3] was inactive. In [2], this compound yielded an IC50 of 1240 nM. Moreover, the Activity in series [5] is listed as 108; in series [8] it was 106.
Consider `O=C(N/N=C/c1ccc2c(ccc[n+]2Cc2ccccc2)c1)c1cc(C(=O)N/N=C/c2ccc3c(ccc[n+]3Cc3ccccc3)c2)ncn1.[Br-].[Br-]`, for which the result in series [1] and in [3] was Active. The compound also gave an IC50 in series [2] greater than 2500 nM. Further, the Activity in series [5] stood at 139; in series [8], 137.
Regarding `O=C(N/N=C/c1cc[n+](Cc2ccccc2)c2ccccc12)c1ccc2ccc(C(=O)N/N=C/c3cc[n+](Cc4ccccc4)c4ccccc34)nc2n1.[Br-].[Br-]`, the result in [1] and in [3] was inactive. In series [2], this compound came in with an IC50 of 710 nM. Further, the ΔTm in [4] and in series [6] was 15 to 30 °C throughout. The values for the Activity in series [5] and in series [8] were 106 and 93, respectively. Moreover, the outcome in series [7] was Active.
For the compound `C[n+]1ccc(/C=N/NC(=O)c2cc(C(=O)N/N=C/c3cc[n+](C)cc3)ncn2)cc1.[I-].[I-]`, the result in series [1] and in series [3] was inactive. Further, in series [2], the concentration for half-maximal inhibition (IC50) is greater than 2500 nM. For the same compound, the results for the Activity in series [5] and in series [8] were 80 and 92, respectively.
With `O=C(N/N=C/c1cc[n+](Cc2ccccc2)c2ccccc12)c1cccc(C(=O)N/N=C/c2cc[n+](Cc3ccccc3)c3ccccc23)n1.[Br-].[Br-]`, the result in [1], in [3] and in series [7] was Active. For the same compound, the IC50 in series [2] worked out at 390 nM. In addition, the thermal shift (ΔTm) in [4] and in [6] was 15 to 30 °C each time. In addition, the Activity is listed as 134 in series [5] and 149 in [8].
Take `C[n+]1ccc(/C=N/NC(=O)c2cccc(C(=O)N/N=C/c3cc[n+](C)cc3)n2)cc1.[I-].[I-]`: the result in series [1] and in series [3] was inactive. Further, in series [2], the IC50 was found to be 2320 nM. For the same compound, the Activity in series [5] stood at 106; in series [8], 93. In addition, the ΔTm in series [7] was less than 10 °C.
As to `CC[n+]1cccc2cc(/C=N/NC(=O)c3cccc(C(=O)N/N=C/c4ccc5c(ccc[n+]5CC)c4)n3)ccc21.[I-].[I-]`, the outcome in series [1] and in series [3] was inactive. Further, the IC50 in [2] is 740 nM. Moreover, the ΔTm in series [4] and in series [6] was 15 to 30 °C each time. The values for the Activity in series [5] and in series [8] were 86 and 98, respectively. In addition, in series [7], the result was Active.
`C[n+]1ccc(/C=N/NC(=O)c2cc(C(=O)N/N=C/c3cc[n+](C)c4ccccc34)ncn2)c2ccccc21.[I-].[I-]`: the outcome in [1] and in series [3] was inactive. Moreover, in series [2], the IC50 was determined as 740 nM. Further, the Activity in [5] worked out at 89; in [8] it was 103.
As for `C[n+]1ccc(/C=N/NC(=O)c2ccc3ccc(C(=O)N/N=C/c4cc[n+](C)c5ccccc45)nc3n2)c2ccccc21.[I-].[I-]`, the result in series [1] and in series [3] was inactive. The same compound displayed an IC50 in series [2] of 610 nM. The ΔTm in series [4] and in series [6] was 15 to 30 °C throughout. Further, the Activity in [5] is listed as 95; in [8], 100. The outcome in series [7] was Active.
